The source of these data is ChEMBL document CHEMBL1142189 (Antimicrob Agents Chemother, 2007).

Values after ≈ are worked out from the molar mass of the structure shown.

What all share (format): functional, organism-based
Assay [1] concerns Plasmodium falciparum. The assay is described as follows: Inhibition of Plasmodium falciparum in HRP2 ELISA. In a few lines:
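Fresh P. falciparum clinical isolates from untreated patients with confirmed monoinfection, unfrozen, unwashed, not precultured, no serum added; 1.5% hematocrit in complete RPMI 1640 with 0.5% Albumax and 25 mg/liter gentamicin, tested in duplicate. Twofold serial dilutions, seven concentrations plus drug-free control, on predried plates; 72 h at 37.5°C under 5% CO2/5% O2/90% N2. Plates freeze-thawed twice, HRP2 sandwich ELISA at 450 nm; IC50 by nonlinear regression.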
(In general: In an ELISA, binding on a coated surface is turned into a signal by an enzyme label.)

Assay [2] concerns Plasmodium falciparum. The assay is described as follows: Inhibition of Plasmodium falciparum AZ10011003 isolate in HRP2 ELISA. In a few lines: (§1)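 Fresh pre-treatment clinical P. falciparum isolates, unfrozen, unwashed and not precultured, in duplicate at 1.5% hematocrit in RPMI 1640 with 0.5% Albumax and 25 mg/liter gentamicin. Plates carried predried twofold dilutions, single or in an 8x8 checkerboard. Incubation was 72 h at 37.5°C in 5% CO2/5% O2/90% N2, then two freeze-thaws. HRP2 sandwich ELISA read at 450 nm; IC50 from nonlinear regression.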

Assay [3] relates to Plasmodium falciparum. Kind of assay: Inhibition of Plasmodium falciparum AZ10011008 isolate in HRP2 ELISA. A digest of the protocol: as §1
The subject of assay [4] is Plasmodium falciparum. Kind of assay: Inhibition of Plasmodium falciparum AZ10011017 isolate in HRP2 ELISA.
The test system of assay [5] is Plasmodium falciparum. Kind of assay: Inhibition of Plasmodium falciparum AZ10011022 isolate in HRP2 ELISA. A digest of the protocol: as §1

For the compound `CCN(CC)CCCC(C)Nc1ccnc2cc(Cl)ccc12` (centres undefined) [CHLOROQUINE], in the assay with Plasmodium falciparum [1], the IC90 (as a rule, the point of the concentration-response curve where the effect stands at 90%) came out at 0.13 µg/mL (≈ 0.405 µM) and the concentration for an effect of 99% (IC99) (commonly the point of the concentration-response curve where the effect stands at 99%) stood at 0.172 µg/mL.
Turning to `C[C@H]1[C@@H](O)O[C@@H]2O[C@@]3(C)CC[C@H]4[C@H](C)CC[C@@H]1[C@@]24OO3` [ARTENIMOL], the IC50 (usually the concentration that inhibits the measured activity by half) in the assay with Plasmodium falciparum [1] is 0.00053 µg/mL (≈ 0.00186 µM); with Plasmodium falciparum [2] it was 0.00024 µg/mL (≈ 0.000844 µM); in the assay with Plasmodium falciparum [3] it was 0.00091 µg/mL (≈ 0.0032 µM); with Plasmodium falciparum [4] it was 0.00027 µg/mL (≈ 0.00095 µM); with Plasmodium falciparum [5] it was 0.00038 µg/mL (≈ 0.00134 µM). Besides, the IC90 in the assay with Plasmodium falciparum [1] is 0.00143 µg/mL (≈ 0.00503 µM). Further, it took 0.00228 µg/mL to reach the 99% level in the assay on Plasmodium falciparum [1] (IC99).
Consider `CC[C@H]1OC(=O)[C@H](C)[C@@H](O[C@H]2C[C@@](C)(OC)[C@@H](O)[C@H](C)O2)[C@H](C)[C@@H](O[C@@H]2O[C@H](C)C[C@H](N(C)C)[C@H]2O)[C@](C)(O)C[C@@H](C)CN(C)[C@H](C)[C@@H](O)[C@]1(C)O` [AZITHROMYCIN], for which the IC50 in the assay on Plasmodium falciparum [1] stood at 2.57 µg/mL (≈ 3.43 µM); in the assay on Plasmodium falciparum [2] it was 2.44 µg/mL (≈ 3.26 µM); in the assay on Plasmodium falciparum [3] it was 5.34 µg/mL (≈ 7.13 µM); in the assay on Plasmodium falciparum [4], 1.98 µg/mL (≈ 2.64 µM); in the assay on Plasmodium falciparum [5], 2.19 µg/mL (≈ 2.92 µM). For the same compound, in the assay on Plasmodium falciparum [1], the 90% effect level (IC90) was put at 13.3 µg/mL (≈ 17.8 µM). The compound also yielded an IC99 with Plasmodium falciparum [1] of 23.9 µg/mL.
In the assay with Plasmodium falciparum [1], `OC(c1cc(C(F)(F)F)nc2c(C(F)(F)F)cccc12)C1CCCCN1` (centres undefined) [MEFLOQUINE] came in with a 90% effect concentration (IC90) of 0.031 µg/mL (≈ 0.0819 µM) and an IC99 of 0.0467 µg/mL.
Consider `C=C[C@H]1CN2CC[C@H]1C[C@H]2[C@H](O)c1ccnc2ccc(OC)cc12` [QUININE], for which the 50% inhibitory concentration (IC50) is 0.0644 µg/mL (≈ 0.198 µM) with Plasmodium falciparum [1], 0.123 µg/mL (≈ 0.38 µM) in the assay with Plasmodium falciparum [2], 0.0828 µg/mL (≈ 0.255 µM) in the assay with Plasmodium falciparum [3] and 0.116 µg/mL (≈ 0.359 µM) in the assay on Plasmodium falciparum [5]. The compound also gave an IC90 in the assay with Plasmodium falciparum [1] of 0.173 µg/mL (≈ 0.533 µM). It took 0.251 µg/mL to reach the 99% level in the assay with Plasmodium falciparum [1] (IC99).
